Source: ChEMBL document CHEMBL3232791, “Synthesis and antibacterial evaluation of amino acid-antibiotic conjugates” (2014)

Key:
Assay type in all cases: functional
Staphylococcus aureus [1] = experiment: Antibacterial activity against Staphylococcus aureus RN4220 assessed as growth inhibition at 300 ug/ml after 16 hrs by spectrophotometric analysis; conditions: RN4220, 16 h, read-out: GI
How it was run: (§1)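 Growth inhibition read as OD600 on 300 µL culture samples, with untreated control cultures taken as maximum growth. Percent inhibition = (OD600 control − OD600 treated) × 100 / OD600 control. Parent antibiotics and their conjugates were run in parallel at three concentrations per compound, in biological duplicate.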

Escherichia coli [2] = experiment: Antibacterial activity against Escherichia coli DH5alpha assessed as growth inhibition at 75 ug/ml after 16 hrs by spectrophotometric method; conditions: DH5[alpha], read-out: GI; how it was run: as §1
Staphylococcus aureus [3] = experiment: Antibacterial activity against Staphylococcus aureus RN4220 assessed as growth inhibition at 150 ug/ml after 16 hrs by spectrophotometric analysis; conditions: RN4220, 16 h, read-out: GI; how it was run: as §1
Escherichia coli [4] = experiment: Antibacterial activity against Escherichia coli DH5alpha assessed as growth inhibition at 50 ug/ml after 16 hrs by spectrophotometric method; conditions: DH5[alpha], read-out: GI; how it was run: as §1
Staphylococcus aureus [5] = experiment: Antibacterial activity against Staphylococcus aureus RN4220 assessed as growth inhibition at 75 ug/ml after 16 hrs by spectrophotometric analysis; conditions: RN4220, 16 h, read-out: GI; how it was run: as §1
Escherichia coli [6] = experiment: Antibacterial activity against Escherichia coli DH5alpha assessed as growth inhibition at 100 ug/ml after 16 hrs by spectrophotometric method; conditions: DH5[alpha], read-out: GI; how it was run: as §1
Staphylococcus aureus [7] = experiment: Antibacterial activity against Staphylococcus aureus RN4220 assessed as growth inhibition at 200 ug/ml after 16 hrs by spectrophotometric analysis; conditions: RN4220, 16 h, read-out: GI; how it was run: as §1
Staphylococcus aureus [8] = experiment: Antibacterial activity against Staphylococcus aureus RN4220 assessed as growth inhibition at 100 ug/ml after 16 hrs by spectrophotometric analysis; conditions: RN4220, 16 h, read-out: GI; how it was run: as §1
Escherichia coli [9] = experiment: Antibacterial activity against Escherichia coli DH5alpha assessed as growth inhibition at 5 ug/ml after 16 hrs by spectrophotometric method; conditions: DH5[alpha], read-out: GI; how it was run: as §1
Bacillus subtilis [10] = experiment: Antibacterial activity against Bacillus subtilis 168 assessed as growth inhibition at 10 ug/ml after 16 hrs by spectrophotometric analysis; conditions: subsp. subtilis str. 168, 16 h, read-out: GI; how it was run: as §1
Escherichia coli [11] = experiment: Antibacterial activity against Escherichia coli DH5alpha assessed as growth inhibition at 2.5 ug/ml after 16 hrs by spectrophotometric method; conditions: DH5[alpha], read-out: GI; how it was run: as §1
Bacillus subtilis [12] = experiment: Antibacterial activity against Bacillus subtilis 168 assessed as growth inhibition at 20 ug/ml after 16 hrs by spectrophotometric analysis; conditions: subsp. subtilis str. 168, 16 h, read-out: GI; how it was run: as §1
Staphylococcus aureus [13] = experiment: Antibacterial activity against Staphylococcus aureus RN4220 assessed as growth inhibition at 50 ug/ml after 16 hrs by spectrophotometric analysis; conditions: RN4220, 16 h, read-out: GI; how it was run: as §1
Escherichia coli [14] = experiment: Antibacterial activity against Escherichia coli DH5alpha assessed as growth inhibition at 10 ug/ml after 16 hrs by spectrophotometric method; conditions: DH5[alpha], read-out: GI; how it was run: as §1
Bacillus subtilis [15] = experiment: Antibacterial activity against Bacillus subtilis 168 assessed as growth inhibition at 40 ug/ml after 16 hrs by spectrophotometric analysis; conditions: subsp. subtilis str. 168, 16 h, read-out: GI; how it was run: as §1
Escherichia coli [16] = experiment: Antibacterial activity against Escherichia coli DH5alpha assessed as growth inhibition at 0.75 ug/ml after 16 hrs by spectrophotometric method; conditions: DH5[alpha], read-out: GI; how it was run: as §1
Staphylococcus aureus [17] = experiment: Antibacterial activity against Staphylococcus aureus RN4220 assessed as growth inhibition at 15 ug/ml after 16 hrs by spectrophotometric analysis; conditions: RN4220, 16 h, read-out: GI; how it was run: as §1
Escherichia coli [18] = experiment: Antibacterial activity against Escherichia coli DH5alpha assessed as growth inhibition at 3 ug/ml after 16 hrs by spectrophotometric method; conditions: DH5[alpha], read-out: GI; how it was run: as §1
Pseudomonas aeruginosa [19] = experiment: Antibacterial activity against Pseudomonas aeruginosa PAO1 assessed as growth inhibition at 40 ug/ml after 16 hrs by spectrophotometric analysis; conditions: PAO1, 16 h, read-out: GI; how it was run: as §1
Staphylococcus aureus [20] = experiment: Antibacterial activity against Staphylococcus aureus RN4220 assessed as growth inhibition at 60 ug/ml after 16 hrs by spectrophotometric analysis; conditions: RN4220, 16 h, read-out: GI; how it was run: as §1
Pseudomonas aeruginosa [21] = experiment: Antibacterial activity against Pseudomonas aeruginosa PAO1 assessed as growth inhibition at 20 ug/ml after 16 hrs by spectrophotometric analysis; conditions: PAO1, 16 h, read-out: GI; how it was run: as §1
Escherichia coli [22] = experiment: Antibacterial activity against Escherichia coli DH5alpha assessed as growth inhibition at 1.5 ug/ml after 16 hrs by spectrophotometric method; conditions: DH5[alpha], read-out: GI; how it was run: as §1
Pseudomonas aeruginosa [23] = experiment: Antibacterial activity against Pseudomonas aeruginosa PAO1 assessed as growth inhibition at 10 ug/ml after 16 hrs by spectrophotometric analysis; conditions: PAO1, 16 h, read-out: GI; how it was run: as §1
Staphylococcus aureus [24] = experiment: Antibacterial activity against Staphylococcus aureus RN4220 assessed as growth inhibition at 30 ug/ml after 16 hrs by spectrophotometric analysis; conditions: RN4220, 16 h, read-out: GI; how it was run: as §1
Bacillus subtilis [25] = experiment: Antibacterial activity against Bacillus subtilis 168 assessed as growth inhibition at 5 ug/ml after 16 hrs by spectrophotometric analysis; conditions: subsp. subtilis str. 168, 16 h, read-out: GI; how it was run: as §1
Escherichia coli [26] = experiment: Antibacterial activity against Escherichia coli DH5alpha assessed as growth inhibition at 40 ug/ml after 16 hrs by spectrophotometric method; conditions: DH5[alpha], read-out: GI; how it was run: as §1
Staphylococcus aureus [27] = experiment: Antibacterial activity against Staphylococcus aureus RN4220 assessed as growth inhibition at 120 ug/ml after 16 hrs by spectrophotometric analysis; conditions: RN4220, 16 h, read-out: GI; how it was run: as §1
Staphylococcus aureus [28] = experiment: Antibacterial activity against Staphylococcus aureus RN4220 assessed as growth inhibition at 240 ug/ml after 16 hrs by spectrophotometric analysis; conditions: RN4220, 16 h, read-out: GI; how it was run: as §1

SMILES | inhibition of growth at 75 µg/mL (Escherichia coli [2]) | inhibition of growth at 50 µg/mL (Escherichia coli [4]) | inhibition of growth at 10 µg/mL (Bacillus subtilis [10]) | inhibition of growth at 20 µg/mL (Bacillus subtilis [12]) | inhibition of growth at 0.75 µg/mL (Escherichia coli [16]) | inhibition of growth at 15 µg/mL (Staphylococcus aureus [17]) | inhibition of growth at 3 µg/mL (Escherichia coli [18]) | inhibition of growth at 40 µg/mL (Pseudomonas aeruginosa [19]) | inhibition of growth at 60 µg/mL (Staphylococcus aureus [20]) | inhibition of growth at 20 µg/mL (Pseudomonas aeruginosa [21]) | inhibition of growth at 1.5 µg/mL (Escherichia coli [22]) | inhibition of growth at 10 µg/mL (Pseudomonas aeruginosa [23]) | inhibition of growth at 30 µg/mL (Staphylococcus aureus [24]) | inhibition of growth at 5 µg/mL (Bacillus subtilis [25]) | other results
Cc1ncc([N+](=O)[O-])n1CCO [METRONIDAZOLE] | 8.2% | 6.64% |  |  |  |  |  |  |  |  |  |  |  |  | inhibition of growth at 300 µg/mL (Staphylococcus aureus [1]): 16.4%; inhibition of growth at 150 µg/mL (Staphylococcus aureus [3]): -9.9%; inhibition of growth at 75 µg/mL (Staphylococcus aureus [5]): -14.3%; inhibition of growth at 100 µg/mL (Escherichia coli [6]): 15%
CCn1cc(C(=O)O)c(=O)c2cnc(N3CCN(C(=O)[C@H](CCCCNC(=O)OCc4ccccc4)NC(=O)OCc4ccccc4)CC3)nc21 |  |  | -7.86% | -4.87% |  |  |  |  |  |  |  |  |  |  | inhibition of growth at 200 µg/mL (Staphylococcus aureus [7]): 52.4%; inhibition of growth at 100 µg/mL (Staphylococcus aureus [8]): 28.2%; inhibition of growth at 5 µg/mL (Escherichia coli [9]): -9.63%; inhibition of growth at 2.5 µg/mL (Escherichia coli [11]): -13.2%; inhibition of growth at 50 µg/mL (Staphylococcus aureus [13]): -20.2%; inhibition of growth at 10 µg/mL (Escherichia coli [14]): -6.9%; inhibition of growth at 40 µg/mL (Bacillus subtilis [15]): 89.9%
CCn1cc(C(=O)O)c(=O)c2cc(F)c(N3CCN(C(=O)C(C)NC(=O)OCc4ccccc4)CC3)cc21 (stereo unspecified) |  |  | 91.4% | 90.3% | -4.73% | 51.5% | 0.77% | 25.8% | 86.1% | -19.8% | 1.25% | -25.7% | 77.9% | 92.3% | 
CCn1cc(C(=O)O)c(=O)c2cc(F)c(N3CCN(C(=O)[C@H](Cc4ccccc4)NC(=O)OCc4ccccc4)CC3)cc21 |  |  | 61.1% | 90.1% | -0.95% | 12% | 0.54% | 5.69% | 92.7% | -18.6% | 3.79% | -28% | 89.6% | 49.1% | 
Nc1ccc(S(=O)(=O)Nc2ncccn2)cc1 [SULFADIAZINE] | 6.44% | 8.11% |  |  |  |  |  |  | -6.47% |  |  |  |  |  | inhibition of growth at 40 µg/mL (Escherichia coli [26]): 2.66%; inhibition of growth at 120 µg/mL (Staphylococcus aureus [27]): 2.17%; inhibition of growth at 240 µg/mL (Staphylococcus aureus [28]): 18.1%
CCn1cc(C(=O)O)c(=O)c2cc(F)c(N3CCN(C(=O)[C@H](C)NC(=O)OCc4ccccc4)CC3)cc21 |  |  | 91.4% | 90.5% | 0.21% | 74.1% | 3.52% | 20.5% | 91% | -14.2% | -0.24% | -26.8% | 81.8% | 92.2% | 
CCn1cc(C(=O)O)c(=O)c2cnc(N3CCN(C(=O)[C@@H](NC(=O)OCc4ccccc4)C(C)C)CC3)nc21 |  |  | 4.69% | 17% |  |  |  |  |  |  |  |  |  |  | inhibition of growth at 200 µg/mL (Staphylococcus aureus [7]): 70.6%; inhibition of growth at 100 µg/mL (Staphylococcus aureus [8]): 60%; inhibition of growth at 5 µg/mL (Escherichia coli [9]): -6.67%; inhibition of growth at 2.5 µg/mL (Escherichia coli [11]): -9.71%; inhibition of growth at 50 µg/mL (Staphylococcus aureus [13]): 45.7%; inhibition of growth at 10 µg/mL (Escherichia coli [14]): 27.2%; inhibition of growth at 40 µg/mL (Bacillus subtilis [15]): 78.2%
Cc1ncc([N+](=O)[O-])n1CCOC(=O)[C@H](CCCCNC(=O)OCc1ccccc1)NC(=O)OCc1ccccc1 | 62.5% | 51.9% |  |  |  |  |  |  |  |  |  |  |  |  | inhibition of growth at 300 µg/mL (Staphylococcus aureus [1]): 68%; inhibition of growth at 150 µg/mL (Staphylococcus aureus [3]): 22.3%; inhibition of growth at 75 µg/mL (Staphylococcus aureus [5]): -2.96%; inhibition of growth at 100 µg/mL (Escherichia coli [6]): 70%
CCn1cc(C(=O)O)c(=O)c2cc(F)c(N3CCN(C(=O)CNC(=O)OCc4ccccc4)CC3)cc21 |  |  | 90.2% | 89.5% | 5.96% | 83.6% | 20.8% | 81.5% | 88.5% | 10.6% | 9.75% | -16.2% | 85.7% | 91.6% | 
CCn1cc(C(=O)O)c(=O)c2cc(F)c(N3CCNCC3)cc21 [NORFLOXACIN] |  |  | 91.9% | 92.2% | 55.3% | 63.9% | 80.8% | 89.1% | 81% | 90.5% | 72.8% | 81.1% | 73.5% | 90.7% | 
